The source of these data is ChEMBL document CHEMBL5331128, “Alicyclic Ring Size Variation of 4-Phenyl-2-naphthoic Acid Derivatives as P2Y14 Receptor Antagonists” (J Med Chem, 2023).

In brackets after ≈: the same amount, converted by molar mass. Activity calls are given as the source filed them. Where only a bound is given, the exact number is not on record here.

Data set [1] is described as follows: Intraperitoneal bioavailability in Wistar rat at 3 mg/kg and measured upto 24 hrs. The conditions noted are these: in vivo, ip.
A short description of data set [2]: Half life in Wistar rat at 1 mg/kg, ip and measured upto 24 hrs. The format is ADME, organism-based. Particulars: in vivo.
Data set [3] has as its system Mus musculus. Nature of the data set: Anti-asthmatic activity against OVA/Aspergillus-sensitized protease-mediated C57BL/6J mouse model allergic asthma assessed as reduction in airway eosinophilia in BAL fluid at 10 mg/kg,ip followed by 0.5 hrs OVA challenge and measured after 48 hrs. It counts as functional, organism-based. The conditions noted are these: time 48.5 hrs.

A short description of data set [4]: Acute toxicity in Wistar rat assessed as morbidity at 1 to 10 mg/kg, ip and measured upto 24 hrs. The format is organism-based. The conditions noted are these: in vivo, dose 1-10 mg/kg. A digest of the protocol:
(§1)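 Male Wistar rats; single dose at 1, 3 or 10 mg/kg i.p., or 0.5 mg/kg i.v. Animals were watched for mortality and morbidity over the experimental period, in the course of a plasma pharmacokinetic study.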

Data set [5] can be described thus: Stability in mouse plasma assessed as parent compound remaining at 1 uM and measured at 120 mins by LC-MS/MS analysis. Particulars: 2 h. It counts as ADME, cell-free. A digest of the protocol: (§2)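 Plasma from human, rat and mouse; percent parent remaining at 120 min.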
Data set [6] is described as follows: Stability in simulated gastric fluid assessed as parent compound remaining after 120 mins. Particulars: simulated gi fluid, 2 h. It counts as ADME. A digest of the protocol:
(§3)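 Incubation in simulated gastric or intestinal fluid; percent parent remaining read at 120 min.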

The nature of data set [7]: Cmax in Wistar rat plasma at 1 mg/kg, ip and measured upto 24 hrs. It counts as ADME, organism-based. Further details: time < 24 hrs, dose 1 mg/kg, route ip.
Data set [8] is described as follows: Stability in human plasma assessed as parent compound remaining at 1 uM and measured at 120 mins by LC-MS/MS analysis. Particulars: 2 h. It counts as ADME, cell-free. A digest of the protocol: as §2
A short description of data set [9]: Half life in Wistar rat at 0.5 mg/kg, iv and measured upto 24 hrs. It counts as ADME, organism-based. Particulars: in vivo.
The nature of data set [10]: Solubility of compound in pH 7.4 incubated for 20 hrs by pION method. The format is physicochemical. Particulars: buffer, pH 7.4, 20 h. In outline: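 pION method: 5 mM DMSO stocks diluted 1:100 into pION buffer at pH 4.0 or 7.4, incubated 20 h. Undissolved material removed by centrifugation at 14,000 rpm for 20 min, then supernatant mixed 1:1 with n-propanol. […] Mean ± SD reported.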

The target in the next data set is Cytochrome P450 2C9 (Homo sapiens, UniProt P11712). Nature of the data set: Inhibition of CYP2C9 (unknown origin). The format is ADME.
Sequence of Cytochrome P450 2C9 (P11712 whole entry): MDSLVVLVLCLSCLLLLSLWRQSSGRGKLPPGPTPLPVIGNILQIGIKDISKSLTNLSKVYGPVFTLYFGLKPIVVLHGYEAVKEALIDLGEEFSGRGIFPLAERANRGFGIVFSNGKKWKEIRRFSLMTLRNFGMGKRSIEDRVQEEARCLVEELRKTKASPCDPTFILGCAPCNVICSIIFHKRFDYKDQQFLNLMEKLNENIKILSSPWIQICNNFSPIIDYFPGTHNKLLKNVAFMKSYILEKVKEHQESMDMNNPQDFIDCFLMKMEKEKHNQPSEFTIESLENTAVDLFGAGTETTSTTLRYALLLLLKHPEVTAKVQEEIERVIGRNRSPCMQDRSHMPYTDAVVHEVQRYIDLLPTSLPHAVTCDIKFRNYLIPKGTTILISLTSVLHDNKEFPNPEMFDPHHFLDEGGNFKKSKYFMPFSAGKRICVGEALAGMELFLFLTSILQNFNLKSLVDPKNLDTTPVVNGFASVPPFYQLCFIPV
The nature of data set [11]: Half life in Wistar rat at 3 mg/kg, ip and measured upto 24 hrs. It counts as ADME, organism-based. The conditions noted are these: in vivo.
Data set [12] is described as follows: Stability in simulated intestinal fluid assessed as parent compound remaining after 120 mins. The format is ADME. Particulars: simulated gi fluid, 2 h. In outline: as §3
The subject of data set [13] is Mus musculus. Nature of the data set: Anti-asthmatic activity against OVA/Aspergillus-sensitized protease-mediated C57BL/6J mouse model allergic asthma assessed as reduction in lymphocytes in BAL fluid at 10 mg/kg,ip followed by 0.5 hrs OVA challenge and measured after 48 hrs. The format is functional, organism-based. Particulars: time 48.5 hrs.
The target of data set [14] is T1, Muscarinic acetylcholine receptor M5 (Homo sapiens, UniProt P08912).
T1 sequence (P08912 whole entry): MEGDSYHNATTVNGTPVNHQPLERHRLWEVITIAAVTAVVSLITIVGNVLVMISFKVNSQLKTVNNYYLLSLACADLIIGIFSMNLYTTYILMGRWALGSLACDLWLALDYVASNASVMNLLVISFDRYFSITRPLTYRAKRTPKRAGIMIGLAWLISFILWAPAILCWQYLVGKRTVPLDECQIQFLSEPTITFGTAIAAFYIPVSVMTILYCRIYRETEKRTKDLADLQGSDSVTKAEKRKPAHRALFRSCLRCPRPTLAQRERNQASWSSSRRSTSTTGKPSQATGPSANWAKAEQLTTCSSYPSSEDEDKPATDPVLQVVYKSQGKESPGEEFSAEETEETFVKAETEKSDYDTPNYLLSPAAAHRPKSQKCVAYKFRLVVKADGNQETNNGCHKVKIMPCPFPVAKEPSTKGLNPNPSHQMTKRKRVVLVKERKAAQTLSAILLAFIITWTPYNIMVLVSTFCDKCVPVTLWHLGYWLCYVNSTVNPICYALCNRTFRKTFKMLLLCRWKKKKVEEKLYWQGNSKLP
Nature of the data set: Displacement of […] from human muscarinic M5 receptor assessed as inhibition constant by radioligand displacement assay. Background: In a radioligand displacement assay an active substance lowers the binding of a labelled ligand.

Data set [15] concerns the target Voltage-gated inwardly rectifying potassium channel KCNH2 (Homo sapiens, UniProt Q12809). Description: Inhibition of human ERG stably expressed in human HEK293 cells incubated for 2 hrs by TAMRA based fuorescence polarization assay. It counts as toxicity, cell-based. In outline: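 hERG inhibition measured in a fluorescent dye-binding assay.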
Data set [16] concerns Mus musculus. Nature of the data set: Antiallodynic activity in CCI surgery neuropathic pain Hsd:ICR mouse model assessed as reversal of mechano-allodynia by measuring paw withdrawal threshold at 10 micromol/kg,po and measured upto 6 hrs by von frey test. The format is functional, organism-based. The conditions noted are these: dose 10.0 µmol/kg. A digest of the protocol: (§4)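 CCI neuropathic pain in adult male CD-1 mice. Single oral gavage dose of 10 μmol/kg on day 7 post-surgery. Vehicle 5% DMSO + 10% (Kolliphor HS 15:DMSO 5:95) in 0.5% methylcellulose, 0.2 mL. Von Frey paw withdrawal threshold on both hindpaws. Mean ± SD; two-way ANOVA with Dunnett's test.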

Another data set has as its target Cytochrome P450 3A4 (Homo sapiens, UniProt P08684). Nature of the data set: Inhibition of CYP3A4 (unknown origin). It counts as ADME.
Data set [17] is described as follows: Cmax in Wistar rat plasma at 3 mg/kg, ip and measured upto 24 hrs. It counts as ADME, organism-based. Also on record: dose 3 mg/kg, time < 24 hrs, route ip.
For another data set, the target named is T2, Cytochrome P450 1A2 (Homo sapiens, UniProt P05177).
T2 sequence (P05177 whole entry): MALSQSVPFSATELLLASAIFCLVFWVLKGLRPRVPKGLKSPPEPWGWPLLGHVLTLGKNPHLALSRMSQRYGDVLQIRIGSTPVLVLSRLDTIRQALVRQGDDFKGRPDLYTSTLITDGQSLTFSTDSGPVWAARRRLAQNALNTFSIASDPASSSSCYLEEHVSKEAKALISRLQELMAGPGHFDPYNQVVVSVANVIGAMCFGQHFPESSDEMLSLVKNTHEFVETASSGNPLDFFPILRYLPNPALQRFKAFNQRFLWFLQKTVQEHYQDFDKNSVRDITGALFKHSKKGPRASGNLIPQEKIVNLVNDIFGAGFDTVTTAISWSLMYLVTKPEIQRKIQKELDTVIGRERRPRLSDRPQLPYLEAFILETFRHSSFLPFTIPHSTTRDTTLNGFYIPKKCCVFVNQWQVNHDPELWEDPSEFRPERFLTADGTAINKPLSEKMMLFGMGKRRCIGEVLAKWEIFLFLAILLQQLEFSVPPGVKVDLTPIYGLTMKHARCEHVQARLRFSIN
Description: Inhibition of CYP1A2 (unknown origin). It counts as ADME.

Data set [18] concerns Mus musculus. Description: Antiallodynic activity in CCI surgery neuropathic pain Hsd:ICR mouse model assessed as reversal of mechano-allodynia by measuring paw withdrawal threshold at 10 micromol/kg,po and measured at 1 hrs by von frey test. It counts as functional, organism-based. Particulars: dose 10.0 µmol/kg. A digest of the protocol: as §4
The nature of data set [19]: Acute toxicity in Wistar rat assessed as mortality at 0.5 mg/kg, iv and measured upto 24 hrs. The conditions noted are these: in vivo. It counts as organism-based. In outline: as §1
The nature of data set [20]: Acute toxicity in Wistar rat assessed as morbidity at 0.5 mg/kg, iv and measured upto 24 hrs. The format is organism-based. Particulars: in vivo. A digest of the protocol:
as §1

In data set [21] the test system is Mus musculus. Nature of the data set: Protection against cardiac ischemia/reperfusion induced C57BL/6J mouse injury model assessed as reduction in infarct area by measuring AAR/TTA ratio at 2 mg/kg, sc prior to 0.5 hrs of myocardial ischemia and 48 h of reperfusion (Rvb= […]). The format is functional. Further details: scale not given: the % may be the effect or the level left. The conditions noted are these: time 48.5 hrs.

Sequence of Cytochrome P450 3A4 (P08684 whole entry): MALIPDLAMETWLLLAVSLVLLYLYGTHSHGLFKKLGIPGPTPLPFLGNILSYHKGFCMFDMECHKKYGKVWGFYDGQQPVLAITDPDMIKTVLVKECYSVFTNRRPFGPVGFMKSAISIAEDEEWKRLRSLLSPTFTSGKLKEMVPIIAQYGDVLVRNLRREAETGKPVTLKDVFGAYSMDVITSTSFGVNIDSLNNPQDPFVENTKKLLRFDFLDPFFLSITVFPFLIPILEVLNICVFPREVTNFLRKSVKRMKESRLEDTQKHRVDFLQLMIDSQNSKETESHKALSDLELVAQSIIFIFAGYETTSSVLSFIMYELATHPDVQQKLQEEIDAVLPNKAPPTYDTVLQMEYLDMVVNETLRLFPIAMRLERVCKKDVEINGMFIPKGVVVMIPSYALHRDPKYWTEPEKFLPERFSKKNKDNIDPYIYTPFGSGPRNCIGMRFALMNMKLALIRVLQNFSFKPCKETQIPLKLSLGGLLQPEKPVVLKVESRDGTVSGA
Sequence of Voltage-gated inwardly rectifying potassium channel KCNH2 (Q12809 whole entry): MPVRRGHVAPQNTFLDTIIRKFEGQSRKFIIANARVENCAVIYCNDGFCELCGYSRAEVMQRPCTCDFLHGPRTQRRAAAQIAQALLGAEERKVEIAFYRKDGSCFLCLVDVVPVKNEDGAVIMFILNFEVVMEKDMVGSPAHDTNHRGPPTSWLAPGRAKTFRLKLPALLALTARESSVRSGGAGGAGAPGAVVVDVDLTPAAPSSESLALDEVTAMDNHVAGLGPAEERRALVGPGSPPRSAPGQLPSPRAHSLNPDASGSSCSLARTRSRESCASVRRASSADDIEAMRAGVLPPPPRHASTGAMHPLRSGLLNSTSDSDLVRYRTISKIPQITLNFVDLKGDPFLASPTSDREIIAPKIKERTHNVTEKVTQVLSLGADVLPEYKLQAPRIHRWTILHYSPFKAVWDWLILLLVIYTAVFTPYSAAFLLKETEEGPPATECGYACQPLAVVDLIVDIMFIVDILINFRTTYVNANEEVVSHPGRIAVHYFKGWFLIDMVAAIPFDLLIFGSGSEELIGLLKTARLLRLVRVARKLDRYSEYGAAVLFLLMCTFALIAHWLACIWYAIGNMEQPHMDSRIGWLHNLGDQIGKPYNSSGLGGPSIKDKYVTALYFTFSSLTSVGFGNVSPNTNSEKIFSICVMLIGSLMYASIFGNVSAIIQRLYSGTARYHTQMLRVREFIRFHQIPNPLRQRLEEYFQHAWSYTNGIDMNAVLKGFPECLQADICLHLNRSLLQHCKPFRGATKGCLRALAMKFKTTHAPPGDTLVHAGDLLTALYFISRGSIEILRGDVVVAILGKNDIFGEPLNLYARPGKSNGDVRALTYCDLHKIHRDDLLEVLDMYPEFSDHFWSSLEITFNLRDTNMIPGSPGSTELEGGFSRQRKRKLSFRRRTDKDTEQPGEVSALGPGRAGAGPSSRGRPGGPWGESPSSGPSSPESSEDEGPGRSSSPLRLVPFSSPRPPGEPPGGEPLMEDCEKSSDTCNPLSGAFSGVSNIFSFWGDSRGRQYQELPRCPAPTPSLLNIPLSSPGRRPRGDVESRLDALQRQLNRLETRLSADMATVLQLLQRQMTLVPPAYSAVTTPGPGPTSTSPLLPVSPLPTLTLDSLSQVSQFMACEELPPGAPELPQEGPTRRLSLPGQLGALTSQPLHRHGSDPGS

As usually defined, the Cmax is the peak of the concentration-time curve. The term solubility denotes the dissolved amount per volume that the medium holds. Usually IC50 stands for the concentration that inhibits the measured activity by half. Usually Ki stands for the equilibrium dissociation constant of an inhibitor or competing ligand from its target. With `O=C(O)c1cc(-c2ccc([C@]3(O)[C@@H]4CNC[C@H]3C4)cc2)c2ccc(-c3ccc(C(F)(F)F)cc3)cc2c1`, the bioavailability in [1] was 114%. Also, the t1/2 stood at 3.01 h in data set [2], 2.36 h in data set [9] and 4.32 h in [11]. Besides, the outcome in the data set with Mus musculus [3], in the data set with Mus musculus [16] and in the data set with Mus musculus [18] was Active. Moreover, the Activity entry in data set [4] was “Non-Toxic”; in data set [19] it was “Non-Toxic”; in data set [20], “Non-Toxic”; with Mus musculus [21] it was 33.7%. For the same compound, the Stability is 100% in data set [5], 69.8% in data set [6], 91.1% in data set [8] and 93.3% in data set [12]. Further, the Cmax in data set [7] was 500 nM; in data set [17] it was 1300 nM. This compound also had a solubility in data set [10] of 1.4 µg/mL (≈ 2.78 µM). Also, the IC50 (on Cytochrome P450 2C9; in data set [15]; on Cytochrome P450 3A4; on Cytochrome P450 1A2) was over 30 µM each time. In the data set on Mus musculus [13], the outcome was inactive. Besides, the inhibition constant (Ki) in data set [14] was 6 µM.
